Measured values gathered from unrelated publications.
SCN1A: Sodium channel protein type 1 subunit alpha (SCN1A, Homo sapiens, UniProt P35498)
PTK2: Focal adhesion kinase 1 (PTK2, Homo sapiens, UniProt Q05397)

SMILES	target	observed	mode	method	concentration	quantity	result
C=CC(=O)N1CCC(COCC(=O)N2CCN(c3nc(-c4cnc(N)nc4C(F)F)nc(N4CCOC[C@@H]4C)n3)CC2)CC1	Receptor-interacting serine/threonine-protein kinase 2 (RIPK2, Homo sapiens, UniProt O43353)	binding		competition with immobilised ligand	1 µM	remaining binding	95%
CC12CC3CC(C)(C1)CC(N)(C3)C2	SCN1A	ion current	inhibitor	patch clamp	3 µM	inhibition	0.782%
C[C@@H]1CC2=C(CN1Cc1cccc(C#N)c1)C(=O)N(Cc1ccc(Br)cc1)C1=NCCN12	ATP-dependent Clp protease proteolytic subunit, mitochondrial (CLPP, Homo sapiens, UniProt Q16740)	thermal stability		DSF	670 µM	ΔTm	17.7 °C
C[C@H]1O[C@H](O[C@H]2[C@H](O)[C@@H](O)[C@@H](O[C@H]3[C@H](O)[C@@H](O)C(O)O[C@@H]3CO)O[C@@H]2CO)[C@H](O)[C@@H](O)[C@@H]1N[C@H]1C=C(CO)[C@@H](O)[C@H](O)[C@H]1O (stereo partly shown)	Alpha-glucosidase MAL12 (MAL12, Saccharomyces cerevisiae S288c, UniProt P53341)	enzyme activity	inhibitor	absorbance	1000 µg/mL	inhibition	80.6%
CNc1ncc2c(/C=C/C(=O)N3CCC(OC)CC3)nn(Cc3cccc(C(F)(F)F)c3)c2n1	Cyclin-dependent kinase 5, with p35 (CDK5, Homo sapiens, UniProt Q00535)	enzyme activity	inhibitor	radiometric	1 µM	remaining activity	89%
COc1cc(-c2cncc3c2CN(C)Cc2cc(N4CCNCC4)ccc2-3)cc(OC)c1OC	PTK2	enzyme activity	inhibitor		1 µM	remaining activity	102%
Cn1c(=O)c2[nH]cnc2n(C)c1=O	SCN1A	ion current	inhibitor	patch clamp	3 µM	inhibition	0.195%
Cc1cc([C@@H](C)Nc2ccccc2C(=O)O)c2nc(N3CCC(F)(F)CC3)c(C#N)c(=O)n2c1	PTK2	binding		competition with immobilised ligand	10 µM	remaining binding	100%
Cc1nnc(SCC2=C(C(=O)O)N3C(=O)[C@@H](NC(=O)Cn4cnnn4)[C@H]3SC2)s1	SCN1A	ion current	inhibitor	patch clamp	30 µM	inhibition	7.45%
CC(=O)c1c(C)c2cnc(Nc3ccc(N4CCNCC4)cn3)nc2n(C2CCCC2)c1=O	Cyclin-dependent kinase 5, with p25 (CDK5, Homo sapiens, UniProt Q00535)	enzyme activity	inhibitor	ADP detection	1 µM	activity vs control	97%
